Measurements from ChEMBL document CHEMBL2429818, “Recognition of HIV-TAR RNA using neomycin-benzimidazole conjugates” (Bioorg Med Chem Lett, 2013).
pIC50: −log10 of the molar value. The source made the active and inactive calls. The calls are words filed in the database; no cut-off is given here.

What was measured:
Nucleic Acid [1] = experiment: Thermal stabilization of HIV TAR RNA assessed as change in melting temperature at 1:1 ligand to RNA ratio by UV-vis spectrophotometric analysis; assay type: nucleic-acid assay; conditions: Human immunodeficiency virus
Nucleic Acid [2] = experiment: Displacement of fluorescein and rhodamine-labeled TAT peptide from HIV TAR RNA by FRET assay; assay type: nucleic-acid assay, Human immunodeficiency virus
Summary of the method: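 Tat peptide carrying fluorescein/rhodamine FRET pair mixed 1:1 with TAR RNA (100 nM each) in 50 mM Tris, 20 mM KCl, pH 7.4. Complex titrated with ligand until fluorescence stopped changing; displacement read as loss of fluorescein emission. Isotherm fitted to a dose-response curve to give IC50, the level displacing 50% of bound peptide.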

Nucleic Acid [3] = experiment: Displacement of ethidium bromide from HIV TAR RNA by fluorescent intercalator displacement assay; assay type: nucleic-acid assay, Human immunodeficiency virus
Summary of the method: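 TAR RNA prebound with ethidium bromide, then titrated successively with ligand to displace the intercalator. The resulting binding isotherm was analysed for DC50, the ligand concentration displacing 50% of bound dye.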

Nucleic Acid [4] = experiment: Binding affinity to HIV TAR RNA at 1.6 equiv after 5 mins by circular dichroism analysis; assay type: nucleic-acid assay; conditions: Human immunodeficiency virus
Summary of the method: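 TAR RNA titrated serially with ligand in small increments; after each addition the complex was stirred and equilibrated 5 min before recording the CD spectrum (average of three scans). Buffer 10 mM sodium cacodylate, 0.5 mM EDTA, 100 mM KCl, pH 6.8, at 20 °C.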

[5] = Displacement of fluorescein-labeled REV peptide from HIV RRE RNA after 1 hr by fluorescence polarization assay; design: species or system Human immunodeficiency virus

| Structure (SMILES) | ΔTm (Nucleic Acid [1]) | pIC50 (Nucleic Acid [2]) | DC50 (Nucleic Acid [3]) | Activity (Nucleic Acid [4]) | pIC50 [5] |
| --- | --- | --- | --- | --- | --- |
| CN1CCN(c2ccc3nc(-c4ccc(OCc5cn(Cn6cc(CCCCc7cn(C[C@H]8O[C@@H](O[C@@H]9[C@@H](O)[C@H](N)C[C@H](N)[C@H]9O[C@H]9O[C@H](CN)[C@@H](O)[C@H](O)[C@H]9N)[C@H](O)[C@@H]8O[C@H]8O[C@@H](CN)[C@@H](O)[C@H](O)[C@H]8N)nn7)nn6)nn5)cc4)[nH]c3c2)CC1 | 2.5 °C | 6.39 | 184 nM |  |  |
| CN1CCN(c2ccc3nc(-c4ccc(OCc5cn(CCCCCCn6cc(CCCCc7cn(C[C@H]8O[C@@H](O[C@@H]9[C@@H](O)[C@H](N)C[C@H](N)[C@H]9O[C@H]9O[C@H](CN)[C@@H](O)[C@H](O)[C@H]9N)[C@H](O)[C@@H]8O[C@H]8O[C@@H](CN)[C@@H](O)[C@H](O)[C@H]8N)nn7)nn6)nn5)cc4)[nH]c3c2)CC1 | 3.8 °C | 5.86 | 200 nM |  |  |
| CN1CCN(c2ccc3nc(-c4ccc(OCc5cn(CCCCCCCCCCn6cc(CCCCc7cn(C[C@H]8O[C@@H](O[C@@H]9[C@@H](O)[C@H](N)C[C@H](N)[C@H]9O[C@H]9O[C@H](CN)[C@@H](O)[C@H](O)[C@H]9N)[C@H](O)[C@@H]8O[C@H]8O[C@@H](CN)[C@@H](O)[C@H](O)[C@H]8N)nn7)nn6)nn5)cc4)[nH]c3c2)CC1 | 4 °C | 5.86 | 180 nM |  |  |
| CN1CCN(c2ccc3nc(-c4ccc(OCCn5cc(CCc6cn(C[C@H]7O[C@@H](O[C@@H]8[C@@H](O)[C@H](N)C[C@H](N)[C@H]8O[C@H]8O[C@H](CN)[C@@H](O)[C@H](O)[C@H]8N)[C@H](O)[C@@H]7O[C@H]7O[C@@H](CN)[C@@H](O)[C@H](O)[C@H]7N)nn6)nn5)cc4)[nH]c3c2)CC1 | 3.4 °C | 6.47 | 83 nM |  |  |
| C#CCOc1ccc(-c2nc3ccc(N4CCN(C)CC4)cc3[nH]2)cc1 | 1 °C |  |  |  |  |
| CN1CCN(c2ccc3nc(-c4ccc(OCCn5cc(COCc6cn(C[C@H]7O[C@@H](O[C@@H]8[C@@H](O)[C@H](N)C[C@H](N)[C@H]8O[C@H]8O[C@H](CN)[C@@H](O)[C@H](O)[C@H]8N)[C@H](O)[C@@H]7O[C@H]7O[C@@H](CN)[C@@H](O)[C@H](O)[C@H]7N)nn6)nn5)cc4)[nH]c3c2)CC1 | 3 °C | 5.89 | 78 nM |  |  |
| NC[C@@H]1O[C@H](O[C@H]2[C@@H](O)[C@H](O[C@@H]3[C@@H](O)[C@H](N)C[C@H](N)[C@H]3O[C@H]3O[C@H](CN)[C@@H](O)[C@H](O)[C@H]3N)O[C@@H]2CO)[C@H](N)[C@@H](O)[C@@H]1O [FRAMYCETIN] | 2 °C | 5.83 |  |  |  |

Continued, values first:

| ΔTm (Nucleic Acid [1]) | pIC50 (Nucleic Acid [2]) | DC50 (Nucleic Acid [3]) | Activity (Nucleic Acid [4]) | pIC50 [5] | Structure (SMILES) |
| --- | --- | --- | --- | --- | --- |
| 5.6 °C | 6.57 | 33 nM | Active | 6.11 | CN1CCN(c2ccc3nc(-c4ccc(OCc5cn(C[C@H]6O[C@@H](O[C@@H]7[C@@H](O)[C@H](N)C[C@H](N)[C@H]7O[C@H]7O[C@H](CN)[C@@H](O)[C@H](O)[C@H]7N)[C@H](O)[C@@H]6O[C@H]6O[C@@H](CN)[C@@H](O)[C@H](O)[C@H]6N)nn5)cc4)[nH]c3c2)CC1 |
| 5.4 °C | 6.02 | 81 nM |  |  | CN1CCN(c2ccc3nc(-c4ccc(OCCn5cc(CCCCCCc6cn(C[C@H]7O[C@@H](O[C@@H]8[C@@H](O)[C@H](N)C[C@H](N)[C@H]8O[C@H]8O[C@H](CN)[C@@H](O)[C@H](O)[C@H]8N)[C@H](O)[C@@H]7O[C@H]7O[C@@H](CN)[C@@H](O)[C@H](O)[C@H]7N)nn6)nn5)cc4)[nH]c3c2)CC1 |
| 3 °C | 6.42 | 180 nM |  |  | CN1CCN(c2ccc3nc(-c4ccc(OCCn5cc(-c6ccc(-c7cn(C[C@H]8O[C@@H](O[C@@H]9[C@@H](O)[C@H](N)C[C@H](N)[C@H]9O[C@H]9O[C@H](CN)[C@@H](O)[C@H](O)[C@H]9N)[C@H](O)[C@@H]8O[C@H]8O[C@@H](CN)[C@@H](O)[C@H](O)[C@H]8N)nn7)cc6)nn5)cc4)[nH]c3c2)CC1 |
| 2.1 °C | 6.07 | 150 nM |  |  | CN1CCN(c2ccc3nc(-c4ccc(OCc5cn(CCCCCn6cc(CCCCc7cn(C[C@H]8O[C@@H](O[C@@H]9[C@@H](O)[C@H](N)C[C@H](N)[C@H]9O[C@H]9O[C@H](CN)[C@@H](O)[C@H](O)[C@H]9N)[C@H](O)[C@@H]8O[C@H]8O[C@@H](CN)[C@@H](O)[C@H](O)[C@H]8N)nn7)nn6)nn5)cc4)[nH]c3c2)CC1 |
| 4.1 °C | 6.29 | 140 nM |  |  | CN1CCN(c2ccc3nc(-c4ccc(OCCn5cc(CCCc6cn(C[C@H]7O[C@@H](O[C@@H]8[C@@H](O)[C@H](N)C[C@H](N)[C@H]8O[C@H]8O[C@H](CN)[C@@H](O)[C@H](O)[C@H]8N)[C@H](O)[C@@H]7O[C@H]7O[C@@H](CN)[C@@H](O)[C@H](O)[C@H]7N)nn6)nn5)cc4)[nH]c3c2)CC1 |
